Shown are actives, neighbours in structure and some others; about 2.3% of the full set was active somewhere.
TRPC4 inh: blocks the mouse TRPC4 cation channel. AID 2247. Q9QUQ5. B-score at 10 µM. HEK293 TRPC4beta/mu-opioid, DAMGO-evoked Fluo4 calcium flux; hits give low values. actives 0.39% (n = 300,000);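 active = B-score over 3 SD under the library average, no early fluorescence shift, positive overall ratio signal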
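Assay system: HEK293 cells with stable TRPC4beta plus mu-opioid receptor expression. Dosing: single dose. Measured by: Fluo4 Ca2+ flux fluorescence. Also added: DAMGO in two steps, submaximal then maximal. Read-out: B score from integrated Fluo4 fluorescence ratio.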
TRPC4 PAM: TRPC4 (mouse) allosteric potentiation. HEK293 TRPC4beta/mu-opioid, DAMGO EC20, Fluo-4 Ca2+ flux; hits give high values. actives 0.42% (n = 310,000). Q9QUQ5. B-score at 10 µM;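 active = B-score of calcium response area above 5 SD of library B-scores, with initial fluorescence ratio within 5 SD of library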
TRPC6 inhibitor: mouse TRPC6 channel inhibition | Q61143 | B-score at 10 µM | actives 1.1% (n = 310,000) | HEK293-TRPC6, membrane potential dye, ACh-evoked depolarization; hits give low values | AID 2553;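 active = B-score under library mean minus 3 SD, initial fluorescence not abnormally high, positive integrated signal ratio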;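 also: B-score derived from integrated fluorescence ratio over the kinetic read; more negative B-score means stronger inhibition of depolarization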
TRPC6 activator: mouse TRPC6 channel activation. HEK293-TRPC6 membrane potential dye fluorescence; hits give high values. actives 0.13% (n = 310,000). AID 2550. Q61143. B-score at 10 µM;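 active = B-score of the integrated fluorescence ratio above library mean plus 3 SD, and starting fluorescence ratio within library mean plus 5 SD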;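 also: higher score means more depolarization so channel activation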
TRPC4 act: activators of mouse TRPC4 channel; Q9QUQ5; HEK293 TRPC4beta/mu-opioid, Fluo4 calcium fluorescence; hits give high values; B-score at 10 µM; actives 0.49% (n = 310,000); AID 2237;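 active = B-score above 5 SD of library B-scores, and initial fluorescence ratio not above library mean plus 5 SD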;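 also: positive B-score marks a calcium rise read as TRPC4 activation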
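Material: TRPC4beta and mu-opioid receptor HEK293 stable cells | Incubation: 45 min room-temperature Fluo4 loading, 110 s read | Detection: Kinetic Fluo4 calcium fluorescence | Measure: Integrated baseline-normalised fluorescence ratio, converted to per-well B score | Benchmarks: Low control buffer alone, high control maximal DAMGO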
TRPC4 sel inh 2: mouse TRPC4 off-target activity of TRPC6 inhibitors, second screen. shares compounds with TRPC6 inhibitor. HEK293 TRPC4/MOR, membrane potential dye fluorescence; channel activated by saturating DAMGO dose. inhibition, % at 10 µM. actives 42% (n = 920). AID 2776;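 active = compounds whose fluorescence signal differed from control wells by over 3 SD, either direction, in both duplicate plates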
TRPC4 spec: tests whether TRPC6 inhibitors also affect mouse TRPC4. shares compounds with TRPC6 inhibitor. HEK293 TRPC4/mu-opioid, membrane potential fluorescence. activity change, negative = inhibition, % at 10 µM. actives 61% (n = 920). AID 2777;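 active = rise or fall in signal beyond 3 SD of buffer-only wells in both replicate plates, either sign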;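 also: integrated kinetic ratio of fluorescence range over baseline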
HEK293 MPD ctr 2-1: parental HEK293 nonspecific activity of TRPC6 inhibitors, second screen. signal change vs control, % at 10 µM. parental HEK293 membrane potential dye fluorescence; maximal acetylcholine challenge after compound addition. AID 2779. shares compounds with TRPC6 inhibitor. actives 31% (n = 920);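 active = membrane potential signal moving either way by over 3 SD of the maximum-effect control, in both duplicate plates, meaning non-specific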
HEK293 MPD ctr-1: counter-screen for TRPC6 inhibitors: effect in parental HEK293 cells; parental HEK293 membrane potential dye fluorescence; membrane potential signal change, % at 10 µM; shares compounds with TRPC6 inhibitor; AID 2780; actives 60% (n = 920);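 active = membrane potential signal shifting up or down by more than 3 SD of buffer-only wells, on both duplicate plates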
HEK293 MPD ctr-2: parental HEK293 nonspecific activity of TRPC6 modulators. shares compounds with TRPC6 inhibitor. membrane potential dye fluorescence. membrane potential signal change, % at 10 µM. actives 51% (n = 2,400). AID 488924;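 active = membrane potential signal moves up or down beyond 5 SD from buffer-only wells, on both duplicate plates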
HEK293 MPD ctr 2-2: second check of TRPC6 modulator effects in parental HEK293 cells. inhibition, % at 10 µM. AID 488926. actives 14% (n = 2,400). shares compounds with TRPC6 inhibitor. membrane potential dye fluorescence; after compound, maximal acetylcholine stimulation;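 active = membrane potential signal drops by more than 5 SD from the mean control signal, in both duplicate plates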
TRPC4/MOR mod: tests whether TRPC6 modulators also affect mouse TRPC4 | shares compounds with TRPC6 inhibitor | actives 69% (n = 2,400) | AID 488927 | percent change from control (negative = decrease, positive = increase), % at 10 µM | HEK293 TRPC4/mu-opioid, membrane potential fluorescence;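 active = membrane potential signal moved up or down beyond 5 SD of buffer control wells, in both duplicate plates, actives on both sides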
TRPC4/MOR inh 2: mouse TRPC4 off-target activity of TRPC6 modulators, second screen. shares compounds with TRPC6 inhibitor. HEK293 TRPC4/mu-opioid, membrane potential dye fluorescence; stimulated with maximal-effect DAMGO. inhibition, % at 10 µM. actives 55% (n = 2,400). AID 488928;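 active = drop in membrane potential signal beyond 5 SD of the control wells in both duplicate plates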;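 also: TRPC4 counter screen for TRPC6 hits run under conditions tuned for TRPC6 not TRPC4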
TRPC6 inh conf: confirmation of mouse TRPC6 inhibitors | HEK293-TRPC6, membrane potential dye, ACh-evoked depolarization | actives 43% (n = 3,300) | AID 488960 | shares compounds with TRPC6 inhibitor | inhibition, % at 10 µM;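 active = fluorescence ratio falls more than 5 SD below the full-stimulation control mean, in both duplicate runs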;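 also: integrated fluorescence ratio of peak minus minimum over baseline after agonist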
TRPC6 act conf: mouse TRPC6 activator confirmation | shares compounds with TRPC6 inhibitor | HEK293-TRPC6 membrane potential dye fluorescence, FDSS | activation, % at 10 µM | actives 11% (n = 2,800) | AID 488961;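 active = ratio signal rise beyond 5 SD above unstimulated control wells' mean, seen in both duplicate runs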
Hits are given with their value; - = inactive; . = no result given.

SMILES	TRPC4 inh	TRPC4 PAM	TRPC6 inhibitor	TRPC6 activator	TRPC4 act	HEK293 MPD ctr-2	HEK293 MPD ctr 2-2	TRPC4/MOR mod	TRPC4/MOR inh 2	TRPC6 inh conf	TRPC6 act conf	others
CCOC(=O)C[C@H]1c2ccc(C(F)(F)F)cc2S(=O)(=O)N1C(C)C	-	-	-	-	-	.	.	.	.	.	.
O=C(c1cc2nc(-c3ccco3)cc(C(F)(F)F)n2n1)N1CCN(Cc2ccccc2)CC1	-	-	-6.65	-	-	.	.	.	.	-	-	TRPC4 sel inh 2=-;TRPC4 spec=5.7%;HEK293 MPD ctr 2-1=227.0%;HEK293 MPD ctr-1=2.3%
COc1cc2c(cc1OC)C(c1ccc(-c3ccc(Cl)cc3Cl)o1)=NCC2	-	-	-	-	-	.	.	.	.	.	.
COc1cc(Nc2nc3ccccc3nc2NS(=O)(=O)c2ccc([N+](=O)[O-])cc2)cc(OC)c1OC	-	-	-6.41	-	-	-116.5%	-	-26.5%	50.5%	48.5%	-
CN(C)c1cc(-c2ccccc2)nc(N)n1	-	-	-6.5	-	-	-72%	-	-14%	51%	-	-
COCCn1nnnc1C(c1cccs1)N1CCN(c2nc3ccccc3s2)CC1 (stereo unspecified)	-	-	-	-	-	.	.	.	.	.	.
CCCCOc1ccc(CSC(=N)N)cc1Cl	-	-	-6.7	-	-	.	.	.	.	-	-	TRPC4 sel inh 2=70%;TRPC4 spec=-;HEK293 MPD ctr 2-1=266%;HEK293 MPD ctr-1=2.0%
COc1ccc(CNCC(O)COc2ccc(C(C)(C)c3ccccc3)cc2)cc1 (stereo unspecified)	-	-	-	-	-	.	.	.	.	.	.
CCOc1ccc(-n2nc3c(Cl)nnc(C)c3c2C)cc1	-	-	-6.7	-	-	-	-	-	-	-	-
Cc1ccn2cc(CCNC(=O)CC(C)(C)C)nc2c1	-	-	-	-	-	.	.	.	.	.	.
CC[n+]1ccc2cc(OC)c(OC)cc2c1Cc1ccc(OC)c(OC)c1	-	-	-6.44	-	-	-232.5%	-	-40.0%	-	-	-
COCCNc1c2c(nc3ccccc13)CCC2	-6	-	-5.16	-	-	-144.0%	-	-26.0%	52.5%	46.0%	-
COc1ccc(-c2c[n+]3c(n2-c2ccccc2)SCC3)cc1	-	-	-8.24	-	-	.	.	.	.	62.9%	-	TRPC4 sel inh 2=-;TRPC4 spec=-11.6%;HEK293 MPD ctr 2-1=-12.0%;HEK293 MPD ctr-1=-172.5%
N/C(=N\OC(=O)COc1ccc2ccccc2c1)c1ccncc1	-	-	-	-	-	.	.	.	.	.	.
CCCCOc1ccc(C(=S)N2CCC(C(N)=O)CC2)cc1	-	-	-	-	-	.	.	.	.	.	.
CN1CCc2c(sc3c2C(=O)NC(c2cccs2)N3)C1 (stereo unspecified)	-	-	-	-	-	.	.	.	.	.	.

Source: PubChem
